“And” between values parts separate entries of the source, which are not always exact repeats. Equal values may be shown once. “Also recorded” adds a separate entry of the source. Read-outs that look alike come from different tables or passages of the source.
Tests used:
[1] = system: SARS-CoV-2 (USA-WA1/2020); assay type: cell-based
[2] = system: SARS-CoV-2 (USA-WA1/2020); experiment: microbe, parasite or virus in culture; assay type: cell-based; settings: for EC50: Severe acute respiratory syndrome coronavirus 2, Huh7.5, read-out: EC50(µM) (R^2); for IC50: Severe acute respiratory syndrome coronavirus 2, Huh7.5, read-out: IC50, inhibitory viral replication concentration at 50%
[3] = system: SARS-CoV-2 double-stranded RNA; assay type: cell-based
[4] = system: SARS-CoV-2 double-stranded RNA; assay type: cell-based; remark: listed apart in the source
SARS-CoV-2 [5] = experiment: microbe, parasite or virus in culture; assay type: cell-based; settings: Severe acute respiratory syndrome coronavirus 2, Vero
SARS-CoV-2 Mpro [6] = biological target: T1, SARS-CoV-2 Mpro (Severe acute respiratory syndrome coronavirus 2, UniProt P0DTD1); experiment: biochemical; settings: for IC50: IC50 against Mpro activity
[7] = system: pyrimidine synthesis (DHODH) in Vero E6 cells; experiment: Metabolomic analysis of Vero E6 cells, de novo pyrimidine synthesis; assay type: cell-based; settings: 24 h; for Pyrimidine synthesis, UMP levels (in words): Vero E6, 10 µM
Procedure, shortened: (§1)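 Vero E6 cells at 80% confluence were treated for 24 h with test compound (1, 5 or 10 µM) in regular culture medium, with DMSO as vehicle. Cells were washed with ice-cold PBS and scraped into ice-cold 80% methanol for LC-MS metabolomics. Metabolites were matched to an in-house database (10 ppm mass, 0.5 min retention time tolerance), and peak integration was manually curated.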

[8] = system: purine synthesis pathway in Vero E6 cells; experiment: Metabolomic analysis of Vero E6 cells, purine synthesis pathway; assay type: cell-based; settings: Vero E6, 1 and 5 µM
Procedure, shortened: as §1

SARS-CoV-2 [9] = assay type: cell-based
[10] = system: ecto-5′-nucleotidase (NT5E) or (CD73); experiment: Western blot of NT5E; assay type: cell-based
Procedure, shortened: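 Vehicle- and test compound-treated cells were lysed in RIPA buffer with protease inhibitors, and protein was measured by BCA in triplicate. Lysates were separated by SDS-PAGE and transferred to nitrocellulose. Membranes were blocked in 5% skim milk/TBS and probed with anti-NT5E/CD73 primary antibody.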

[11] = Mouse pharmacokinetics: plasma and epithelial lining fluid; assay type: in vivo, mice
Procedure, shortened: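 Female 6-week-old CD1 mice were dosed PO once daily for 7 days. […] Plasma and BAL were assayed by LC-MS/MS against spiked standard curves. ELF levels came from urea normalization (VELF = VBAL × UreaBAL/Ureaplasma). Free drug was calculated as total × fraction unbound from rapid equilibrium dialysis.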

Vero E6 cells [12] = settings: for Drug-induced toxicity, LDH release (in words): Vero E6, 24 h; for Effect on cellular ATP levels (in words): Vero E6, Cell Titer Glo
Vero E6 cells [13] = settings: Vero E6, 1–10 µM, 24 h
[14] = cited from earlier work
[15] = system: SARS-CoV-2 viral clearance; settings: patients hospitalized with COVID-19 ref 62; cited from earlier work
[16] = data from DrugBank ref 49; cited from earlier work
in vitro = settings: human
SARS-CoV-2 Mpro [17] = biological target: T1, SARS-CoV-2 Mpro; assay type: binding
[18] = read-out: Inhibition of Mpro activity
[19] = mice, 10 mg/kg PO daily for 7 days, 10 mg/kg

O=C1C(O)=C([C@H]2CC[C@H](c3ccc(Cl)cc3)CC2)C(=O)c2ccccc21 [Atovaquone]
Antiviral effect on SARS-CoV-2 replication (in words) [1]: dose-dependent inhibition
EC50 [2]: 6.2 µM
IC50 [2]: 6.8 µM
dsRNA staining compared to DMSO-treated control cells [3]: striking reduction in dsRNA staining
dsRNA staining compared to DMSO-treated control cells [4]: striking reduction in dsRNA staining
IC50 (SARS-CoV-2 [5]): 0.02 µM
inhibition at 50 µM (SARS-CoV-2 Mpro [6]; read-out: Inhibitory effect on Mpro activity): ~35%
Pyrimidine synthesis, UMP levels versus orotate and dihydroorotate (in words) ([7]; Vero E6, 1 µM and 5 µM): does not inhibit pyrimidine synthesis
Pyrimidine synthesis, UMP levels (in words) [7]: significant depletion in UMP levels
Pyrimidine synthesis, UMP levels (in words) ([7]; listed as atovaquone): significant inhibition in pyrimidine synthesis
Free guanosine, inosine and adenosine levels (in words) [8]: downregulation of adenosine, guanosine, and inosine levels
Free guanosine, inosine and adenosine levels (in words) ([8]; listed as atovaquone): significant depletion
Viral replication in the presence of uridine (in words) (SARS-CoV-2 [9]): significant inhibition for viral replication regardless the uridine concentration
NT5E protein expression, quantification (in words) ([10]; 5 µM): significant decrease
NT5E expression (in words) ([10]; atovaquone treated cells): significantly downregulated
Cmax in mice compared to BID dosing in HIV infected volunteers ([11]; mice 20 mg/kg PO daily for 7 days versus human values of ref 57): 2–5 fold
peak total plasma concentration ([11]; mice, 20 mg/kg PO daily for 7 days): 100 µg/mL
peak free epithelial lining fluid (ELF) concentration ([11]; mice, 20 mg/kg PO daily for 7 days, urea normalized, 20 mg/kg): 70 nM
peak free plasma level ([11]; mice, 20 mg/kg PO daily for 7 days, 20 mg/kg): ~44 nM
half-life ([11]; mouse, in vivo): 18 to 38 h
Drug-induced toxicity, LDH release (in words) (Vero E6 cells [12]): did not elicit substantial LDH release
Phospholipidosis, NBD-PE (in words) (Vero E6 cells [13]): did not show phospholipidosis
serum levels [14]: > 40 µM
primary endpoint: effect on SARS-CoV-2 viral clearance compared with placebo [15]: did not meet the primary endpoint
Protein bound [16]: > 99.9%
CC50 (in vitro): > 100 µM

COc1ccccc1Oc1c(NS(=O)(=O)c2ccc(C(C)(C)C)cc2)nc(-c2ncccn2)nc1OCCO [Bosentan]
Antiviral effect on SARS-CoV-2 replication (in words) [1]: modest dose-dependent antiviral effects
Drug-induced toxicity, LDH release (in words) (Vero E6 cells [12]): minimal impact
Effect on cellular ATP levels (in words) (Vero E6 cells [12]): minimal impact

COc1cccc2c1C(=O)c1c(O)c3c(c(O)c1C2=O)C[C@@](O)(C(C)=O)C[C@@H]3O[C@H]1C[C@H](N)[C@H](O)[C@H](C)O1 [Daunorubicin]
Antiviral effect on SARS-CoV-2 replication (in words) [1]: dose-dependent inhibition
Drug-induced toxicity, LDH release (in words) (Vero E6 cells [12]): toxic to cells at high doses

CCCCc1oc2ccc(NS(C)(=O)=O)cc2c1C(=O)c1ccc(OCCCN(CCCC)CCCC)cc1 [Dronedarone]
Antiviral effect on SARS-CoV-2 replication (in words) [1]: dose-dependent inhibition
EC50 [2]: 0.38 µM
IC50 [2]: 0.38 µM
Inhibition of Mpro activity (in words) (SARS-CoV-2 Mpro [6]): significant inhibition
IC50 (SARS-CoV-2 Mpro [6]): 18 µM
inhibition at 50 µM (SARS-CoV-2 Mpro [6]; [18]): 50%
Drug-induced toxicity, LDH release (in words) (Vero E6 cells [12]): particularly toxic at IC50 concentrations
CC50 (in vitro): 20.2 µM

CCN(CC)C(=O)/C(C#N)=C/c1cc(O)c(O)c([N+](=O)[O-])c1 [Entacapone]
Antiviral effect on SARS-CoV-2 replication (in words) [1]: did not elicit a reproducible antiviral effect
Inhibition of Mpro activity (in words) (SARS-CoV-2 Mpro [6]): significant inhibition
IC50 (SARS-CoV-2 Mpro [6]): 9 µM and 9.04 µM
inhibition at 50 µM (SARS-CoV-2 Mpro [6]; [18]): 50%
Mpro covalently modified (SARS-CoV-2 Mpro [17]): 15–20%

COC(=O)Nc1nc2ccc(C(=O)c3ccccc3)cc2[nH]1 [Mebendazole]
Antiviral effect on SARS-CoV-2 replication (in words) [1]: dose-dependent inhibition
Antiviral activity in Huh7.5 cells (in words) [2]: lacks strong inhibitory activity; also recorded: less effective
Inhibition of Mpro activity (in words) (SARS-CoV-2 Mpro [6]): significant inhibition
IC50 (SARS-CoV-2 Mpro [6]): 19 µM and 19.9 µM
time of maximum total plasma concentration after the last dose ([11]; mice, 10 mg/kg PO daily for 7 days): ≤ 90 min
maximum total plasma concentration [11, 19]: 697.67 ng/mL and 2.36 µM
peak free drug level in ELF [11, 19]: ~550 ng/mL and ~1.8 µM
Drug-induced toxicity, LDH release (in words) (Vero E6 cells [12]): absence of overt toxicity
peak plasma levels of patients ([14]; patients receiving 10 mg/kg every 6 h (total 40 mg/kg/day) ref 60): 0.3 to 1.69 µM
CC50 (in vitro): > 100 µM

O=C1c2c(O)ccc(O)c2C(=O)c2c(NCCNCCO)ccc(NCCNCCO)c21 [Mitoxantrone]
Antiviral effect on SARS-CoV-2 replication (in words) [1]: dose-dependent inhibition
Drug-induced toxicity, LDH release (in words) (Vero E6 cells [12]): did not elicit substantial LDH release

C[C@@H]1O[C@@H](O[C@H]2C[C@@H](O)[C@]3(CO)[C@H]4[C@H](O)C[C@]5(C)[C@@H](C6=CC(=O)OC6)CC[C@]5(O)[C@@H]4CC[C@]3(O)C2)[C@H](O)[C@H](O)[C@H]1O [Ouabain]
Antiviral effect on SARS-CoV-2 replication (in words) [1]: dose-dependent inhibition
IC50 against SARS-CoV-2 (in words) [1]: low nanomolar range
EC50 [2]: 0.07 µM
IC50 [2]: 0.075 µM
Drug-induced toxicity, LDH release (in words) (Vero E6 cells [12]): absence of overt toxicity
CC50 (in vitro): > 100 µM

C=C[C@H]1C[N@@]2CC[C@H]1C[C@@H]2[C@@H](O)c1ccnc2ccc(OC)cc12 [Quinidine]
Antiviral effect on SARS-CoV-2 replication (in words) [1]: modest dose-dependent antiviral effects
Drug-induced toxicity, LDH release (in words) (Vero E6 cells [12]): minimal impact
Effect on cellular ATP levels (in words) (Vero E6 cells [12]): minimal impact

COc1cccc(-c2ccc(NC(=O)C3=C(C(=O)O)CCC3)c(F)c2)c1 [vidofludimus]
Viral replication in the presence of uridine (in words) (SARS-CoV-2 [9]): inhibitory activity was reversed with addition of uridine; also recorded: activity changed based on the uridine addition
